Results on 22 molecules are retold here after ChEMBL document CHEMBL5154792, “A New Amino Acid for Improving Permeability and Solubility in Macrocyclic Peptides through Side Chain-to-Backbone Hydrogen Bonding” (J Med Chem, 2022).

Series [1] can be described thus: Apparent permeability of the compound after 15 hrs by UPLC-MS based PAMPA. In kind it is ADME. The note with it: for Papp at 15 h: PAMPA; for Papp: pampa, 15 h. A digest of the protocol: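 Donor: 2 µM peptide in PBS pH 7.4 with 5% DMSO final. Acceptor: 5% DMSO in PBS. Membrane of 1% (w/v) soybean lecithin in n-dodecane. Incubated ~15 h at room temperature (exact time recorded) in a humidified sealed chamber. Donor and acceptor wells quantified by UPLC-MS in quadruplicate. Papp derived from %T (acceptor vs theoretical equilibrium) using membrane area 240 mm2.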

A short description of series [2]: Thermodynamic solubility of the compound at pH 7.4 after 24 hrs by UPLC-MS analysis. It is filed as physicochemical. The note with it: buffer, read-out: Therm_solubility. A digest of the protocol: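 10 mM DMSO stocks were dried down, redissolved in PBS pH 7.4 (maximum 2 mM), sonicated 1 h, then gently agitated ~24 h at 37 °C. Filtered through 0.7 µm glass fiber, diluted up to 40-fold in MeCN and quantified by UPLC-MS against standard curves (50 µM to 0.1 µM in DMSO).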

SMILES strings stand for the structures. ≈ marks a conversion by molar mass, not a printed value.

Take `CC(C)C[C@@H]1NC(=O)[C@@H](CCC(=O)N2CCCC2)NC(=O)[C@H](CC(C)C)NC(=O)[C@@H](CC(C)C)NC(=O)[C@H]2CCCN2C(=O)[C@H](CC(C)C)NC1=O`: the apparent permeability coefficient (Papp) at 15 h in series [1] was 0.14 ×10⁻⁶ cm/s. In addition, in series [2], the solubility thermodynamic at 24 h was 580 µM (≈ 425 µg/mL).
Turning to `CC(C)C[C@@H]1NC(=O)[C@@H](CC(C)C)NC(=O)[C@@H](CC(C)C)NC(=O)[C@@H](CCC(=O)N2CCCC2)NC(=O)[C@H]2CCCN2C(=O)[C@H](CC(C)C)NC1=O`, the apparent permeability (Papp) in series [1] is 1.7 10^-6 cm/s. Besides, in series [2], the solubility thermodynamic at 24 h was 640 µM (≈ 468 µg/mL).
On to `CC(C)C[C@@H]1NC(=O)[C@@H](CC(C)C)NC(=O)[C@@H](CC(C)C)NC(=O)[C@@H](CCC(=O)N2CCCC2)NC(=O)[C@@H](CC(C)C)NC(=O)[C@H]2CCCN2C1=O`, for which the Papp at 15 h in series [1] came to 1.1 ×10⁻⁶ cm/s. Also, the solubility thermodynamic at 24 h in series [2] amounted to 450 µM (≈ 329 µg/mL).
The matching figures for `CC(C)C[C@@H]1NC(=O)[C@@H](CC(C)C)NC(=O)[C@H](CC(C)C)NC(=O)[C@@H](CC(C)C)NC(=O)[C@H]2CCCN2C(=O)[C@H](CCC(=O)N2CCCC2)NC1=O`: 0.18 ×10⁻⁶ cm/s and 600 µM (≈ 439 µg/mL).
As to `CC(C)C[C@@H]1NC(=O)[C@@H](CC(C)C)NC(=O)[C@H](CC(C)C)NC(=O)[C@@H](CC(=O)N2CCCC2)NC(=O)[C@H]2CCCN2C(=O)[C@H](CC(C)C)NC1=O`, the Papp at 15 h in series [1] stood at 0.56 ×10⁻⁶ cm/s. The solubility thermodynamic at 24 h in series [2] was found to be 670 µM (≈ 481 µg/mL).
The matching figures for `CC(C)C[C@@H]1NC(=O)[C@@H](CC(C)C)NC(=O)[C@@H](CC(C)C)NC(=O)[C@@H](CC(C)C)NC(=O)[C@H]2CCCN2C(=O)[C@H](CCC(=O)N2CCCC2)NC1=O`: 0.66 ×10⁻⁶ cm/s and 720 µM (≈ 527 µg/mL).
For `CC(C)C[C@@H]1NC(=O)[C@@H](CC(C)C)NC(=O)[C@@H](CC(C)C)NC(=O)[C@@H](CC(C)C)NC(=O)[C@H]2CCCN2C(=O)[C@H](CC(C)C)NC1=O`, the apparent permeability coefficient (Papp) in series [1] is 8.1 10^-6 cm/s. Moreover, in series [2], the solubility thermodynamic at 24 h was found to be 16 µM (≈ 10.6 µg/mL).
Consider `CC(C)C[C@@H]1NC(=O)[C@@H](CC(C)C)NC(=O)[C@H](CC(C)C)NC(=O)[C@@H](CC(=O)N(C)C)NC(=O)[C@H]2CCCN2C(=O)[C@H](CC(C)C)NC1=O`, for which the apparent permeability coefficient (Papp) at 15 h in series [1] amounted to 0.28 ×10⁻⁶ cm/s. The solubility thermodynamic at 24 h in series [2] was 1120 µM (≈ 775 µg/mL).
Consider `CC(C)C[C@@H]1NC(=O)[C@@H](CC(C)C)NC(=O)[C@@H](CC(C)C)NC(=O)[C@@H](CC(C)C)NC(=O)[C@@H](CCC(=O)N2CCCC2)NC(=O)[C@H]2CCCN2C1=O`, for which the apparent permeability coefficient (Papp) in series [1] is 0.56 10^-6 cm/s. For the same molecule, the solubility thermodynamic at 24 h in series [2] was 610 µM (≈ 447 µg/mL).
As for `CC(C)C[C@@H]1NC(=O)[C@@H](CC(C)C)NC(=O)[C@@H](CC(C)C)NC(=O)[C@@H](CC(C)C)NC(=O)[C@@H](CC(C)C)NC(=O)[C@H]2CCCN2C1=O`, in series [1], the apparent permeability coefficient (Papp) is on record as 5.3 10^-6 cm/s. Moreover, the solubility thermodynamic at 24 h in series [2] came to 240 µM (≈ 159 µg/mL).
In the case of `CC(C)C[C@@H]1NC(=O)[C@H](CCC(=O)N2CCCC2)NC(=O)[C@@H](CC(C)C)NC(=O)[C@@H](CC(C)C)NC(=O)[C@@H](CC(C)C)NC(=O)[C@H]2CCCN2C1=O`, the Papp at 15 h in series [1] came out at 0.32 ×10⁻⁶ cm/s. For the same molecule, in series [2], the solubility thermodynamic at 24 h is 510 µM (≈ 373 µg/mL).
For `CC(C)C[C@@H]1NC(=O)[C@@H](CC(C)C)NC(=O)[C@H]2CCCN2C(=O)[C@H](CC(C)C)NC(=O)[C@H](CCC(=O)N2CCCC2)NC(=O)[C@@H](CC(C)C)NC1=O`, the Papp at 15 h in series [1] amounted to 0.28 ×10⁻⁶ cm/s. Moreover, the solubility thermodynamic at 24 h in series [2] was 550 µM (≈ 403 µg/mL).
In the case of `CC(C)C[C@H]1NC(=O)[C@H]2CCCN2C(=O)[C@H](CCC(=O)N2CCCC2)NC(=O)[C@@H](CC(C)C)NC(=O)[C@@H](CC(C)C)NC(=O)[C@@H](CC(C)C)NC1=O`, in series [1], the Papp at 15 h was 1.5 ×10⁻⁶ cm/s. Moreover, the solubility thermodynamic at 24 h in series [2] turned out to be 560 µM (≈ 410 µg/mL).
For the molecule `CC(C)C[C@@H]1NC(=O)[C@@H](CC(C)C)NC(=O)[C@@H](CCC(=O)N2CCCC2)NC(=O)[C@@H](CC(C)C)NC(=O)[C@H]2CCCN2C(=O)[C@H](CC(C)C)NC1=O`, the Papp at 15 h in series [1] was determined as 0.66 ×10⁻⁶ cm/s. In addition, in series [2], the solubility thermodynamic at 24 h amounted to 550 µM (≈ 403 µg/mL).
Consider `CC(C)C[C@@H]1NC(=O)[C@@H](CC(C)C)NC(=O)[C@@H](CCC(=O)N2CCCC2)NC(=O)[C@@H](CC(C)C)NC(=O)[C@@H](CC(C)C)NC(=O)[C@H]2CCCN2C1=O`, for which the apparent permeability coefficient (Papp) at 15 h in series [1] stood at 1.3 ×10⁻⁶ cm/s. Moreover, in series [2], the solubility thermodynamic at 24 h is 460 µM (≈ 337 µg/mL).
As to `CC(C)C[C@@H]1NC(=O)[C@@H](CC(C)C)NC(=O)[C@H](CC(C)C)NC(=O)[C@@H](CC(C)C)NC(=O)[C@H]2CCCN2C(=O)[C@H](CC(C)C)NC1=O`, the Papp in series [1] is reported as 8 10^-6 cm/s. The solubility thermodynamic at 24 h in series [2] turned out to be 63 µM (≈ 41.8 µg/mL).
Regarding `COC(=O)CC[C@H]1NC(=O)[C@H]2CCCN2C(=O)[C@H](CC(C)C)NC(=O)[C@H](CC(C)C)NC(=O)[C@@H](CC(C)C)NC(=O)[C@H](CC(C)C)NC1=O`, the Papp at 15 h in series [1] is 2 ×10⁻⁶ cm/s. Moreover, the solubility thermodynamic at 24 h in series [2] was 710 µM (≈ 492 µg/mL).
For `CC(C)C[C@@H]1NC(=O)[C@@H](CC(C)C)NC(=O)[C@H](CC(C)C)NC(=O)[C@@H](CCC(=O)N(C)C)NC(=O)[C@H]2CCCN2C(=O)[C@H](CC(C)C)NC1=O`, the apparent permeability coefficient (Papp) at 15 h in series [1] is 0.7 ×10⁻⁶ cm/s. Besides, the solubility thermodynamic at 24 h in series [2] turned out to be 1660 µM (≈ 1170 µg/mL).
`CC(C)C[C@@H]1NC(=O)[C@@H](CCC(=O)N2CCCC2)NC(=O)[C@@H](CC(C)C)NC(=O)[C@@H](CC(C)C)NC(=O)[C@H]2CCCN2C(=O)[C@H](CC(C)C)NC1=O`: the Papp at 15 h in series [1] was found to be 0.3 ×10⁻⁶ cm/s. Also, the solubility thermodynamic at 24 h in series [2] came to 580 µM (≈ 425 µg/mL).
Turning to `CC(C)C[C@@H]1NC(=O)[C@@H](CCC(=O)N2CCCC2)NC(=O)[C@@H](CC(C)C)NC(=O)[C@@H](CC(C)C)NC(=O)[C@@H](CC(C)C)NC(=O)[C@H]2CCCN2C1=O`, the apparent permeability (Papp) at 15 h in series [1] was 0.13 ×10⁻⁶ cm/s. For the same molecule, the solubility thermodynamic at 24 h in series [2] worked out at 550 µM (≈ 403 µg/mL).
In the case of `CC(C)C[C@@H]1NC(=O)[C@@H](CC(C)C)NC(=O)[C@H](CCC(=O)N2CCCC2)NC(=O)[C@@H](CC(C)C)NC(=O)[C@H]2CCCN2C(=O)[C@H](CC(C)C)NC1=O`, in series [1], the Papp at 15 h is 0.23 ×10⁻⁶ cm/s. In addition, the solubility thermodynamic at 24 h in series [2] was determined as 140 µM (≈ 102 µg/mL).
In the case of `CC(C)C[C@@H]1NC(=O)[C@@H](CC(C)C)NC(=O)[C@H](CC(C)C)NC(=O)[C@@H](CCC(=O)N2CCCC2)NC(=O)[C@H]2CCCN2C(=O)[C@H](CC(C)C)NC1=O`, the Papp in series [1] is on record as 1.5 10^-6 cm/s. For the same molecule, in series [2], the solubility thermodynamic at 24 h is 730 µM (≈ 534 µg/mL).
